In data set [1] the test system is Mycobacterium tuberculosis. Put plainly: Antibacterial activity against Mycobacterium tuberculosis H37RvMA grown in 7H9/ADC medium measured 7 to 14 days post inoculation by broth microdilution method. Type of data set: functional. (Dilution methods test growth across graded concentrations, often in twofold steps.)
The test system of data set [2] is Mycobacterium tuberculosis. Put plainly: Antibacterial activity against Mycobacterium tuberculosis H37RvMA grown in GAST/Fe medium measured 7 to 14 days post inoculation by broth microdilution method. The class given is functional. The procedure, abridged:
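H37RvMa grown to OD600 0.6–0.7, diluted 1:100 in GAST/Fe. Compounds two-fold serially diluted from a top concentration of 640 μM, in duplicate. Incubated at 37 °C with humidification.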

The test system of another data set is Vero. Put plainly: Cytotoxicity against African green monkey Vero cells assessed as reduction in cell viability by MTT assay. As to conditions: Chlorocebus sabaeus. The class given is cell-based. Summed up: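 MTT assay in Vero cells, samples in triplicate on one occasion. Stocks at 20 mg/mL in DMSO, diluted in complete medium as 10-fold serial dilutions over 6 concentrations. Emetine used as reference. IC50 derived by non-linear dose-response curve fitting.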
A general note: Tetrazolium dyes change colour on reduction, which living cells bring about.

A short description of data set [3]: Kinetic solubility of the compound in pH 7.4 solution at 10 to 220 uM after 2 hrs by shake flask method. The following applies: for Kinetic_solubility: buffer, pH 7.4, 2 h, 220 µM; for solubility kinetic at 2 h: pH 7.4 solution, pH 7.4, read-out: Kinetic_solubility. Type of data set: physicochemical.

The structures appear in SMILES notation. pIC50: −log10 of the molar value. Values after ≈ are worked out from the molar mass of the structure shown. Where only a bound is given, the exact number is not on record here.

What is called MIC99 is the lowest concentration that inhibits either 99% of growth or 99% of the strains tested, depending on the study. What is called pIC50 is the negative decadic logarithm of the IC50, by convention in mol/L.

Consider `CCN(Cc1ccc(Cl)cc1)c1cc(C(=O)Nc2ccccc2)ncn1`, for which the MIC99 is over 50 µM in data set [1] and 40 µM (≈ 14.7 µg/mL) in data set [2]. Moreover, in the data set with Vero, the pIC50 was 3.57. The same compound showed a Kinetic_solubility in data set [3] of 5 µM.
Regarding `CN(Cc1ccc(F)cc1)c1ccnc(C(=O)Nc2ccccc2)c1`, the MIC99 in data set [2] amounted to 10 µM (≈ 3.35 µg/mL). Also, in the data set on Vero, the pIC50 was 3.53. Also, in data set [3], the solubility kinetic at 2 h was under 5 µM.
Regarding `CN(Cc1ccc(Cl)cc1)c1cc(C(=O)Nc2ccncc2)ncn1`, in data set [2], the MIC99 is 10 µM (≈ 3.54 µg/mL). Also, the pIC50 in the data set with Vero was 3.55. In data set [3], this compound yielded a Kinetic_solubility of under 5 µM.
Turning to `CN(Cc1ccc(C(F)(F)F)cc1)c1cc(C(=O)Nc2ncn(C)n2)ncn1`, the MIC99 in data set [1] was found to be 50 µM (≈ 19.6 µg/mL); in data set [2] it was 10 µM (≈ 3.91 µg/mL). Further, in the data set on Vero, the pIC50 is 4.55. Also, the Kinetic_solubility in data set [3] was determined as 173 µM.
`COCCOc1ccc(NC(=O)c2cc(N(C)Cc3ccc(F)cc3)ncn2)cc1`: the MIC99 was determined as 2.3 µM (≈ 0.944 µg/mL) in data set [1] and 1.56 µM (≈ 0.64 µg/mL) in data set [2]. The negative-log IC50 (pIC50) in the data set on Vero is 3.61. The Kinetic_solubility in data set [3] is under 5 µM.
Take `COc1ccc(NC(=O)c2ccnc(N(C)Cc3ccc(F)cc3)n2)cc1`: the MIC99 in data set [1] and in data set [2] was over 50 µM throughout. Besides, the pIC50 with Vero is 3.56. Moreover, in data set [3], the solubility kinetic at 2 h was under 5 µM.
As to `COc1ccc(NC(=O)c2cc(N(C)Cc3ccc(Cl)cc3)nc(N)n2)cc1`, the results for the MIC99 in data set [1] and in data set [2] were over 50 µM and over 160 µM, respectively. In addition, the solubility kinetic at 2 h in data set [3] was under 5 µM.
Consider `CN(Cc1ccc(C(F)(F)F)nc1)c1cc(C(=O)Nc2ccc(N3CCOCC3)cn2)ncn1`, for which the MIC99 in data set [1] stood at 3.13 µM (≈ 1.48 µg/mL); in data set [2], 2.3 µM (≈ 1.09 µg/mL). For the same compound, the pIC50 in the data set with Vero was 3.68. Further, the Kinetic_solubility in data set [3] is under 5 µM.
In data set [2], `CN(Cc1ccc(F)cc1)c1cc(NC(=O)c2ccccc2)ncn1` returned an MIC99 of over 160 µM. The same compound showed a Kinetic_solubility in data set [3] of 5 µM.
For the compound `CN(Cc1ccccc1)c1cc(C(=O)Nc2ccccc2)ncn1`, the figures for the MIC99 in data set [1] and in data set [2] were 20 µM (≈ 6.37 µg/mL) and 10 µM (≈ 3.18 µg/mL), respectively. Further, the pIC50 with Vero was 3.50. In data set [3], the Kinetic_solubility is under 5 µM.
Consider `CN(Cc1ccccc1Cl)c1cc(C(=O)Nc2ccccc2)ncn1`, for which the MIC99 in data set [1] is over 160 µM. Also, in data set [3], the Kinetic_solubility was under 5 µM.
`O=C(Nc1ccccc1)c1ccc(=O)n(Cc2ccc(F)cc2)c1`: the MIC99 in data set [1] and in data set [2] was over 50 µM each time. In the data set on Vero, the pIC50 was 3.51. This compound gave a Kinetic_solubility in data set [3] of 170 µM.
For the compound `Cc1nc(C(=O)Nc2ccccc2)cc(N(C)Cc2ccc(Cl)cc2)n1`, the MIC99 in data set [1] and in data set [2] was over 160 µM in each case.
`CN(Cc1ccc(F)cc1)c1cc(C(=O)Nc2ccc(N3CCOCC3)cc2)ncn1`: the MIC99 in data set [1] was 0.78 µM (≈ 0.329 µg/mL); in data set [2] it was 0.6 µM (≈ 0.253 µg/mL). Moreover, the pIC50 in the data set with Vero is 3.63. This compound also gave a Kinetic_solubility in data set [3] of under 5 µM.
Consider `CN(Cc1ccc(F)cc1)c1cc(C(=O)Nc2ccon2)ncn1`, for which the MIC99 was over 50 µM in data set [1] and 160 µM (≈ 52.4 µg/mL) in data set [2].
`CN(c1ccccc1)c1cc(C(=O)Nc2ccccc2)ncn1`: the MIC99 in data set [1] was over 160 µM. This compound also showed a Kinetic_solubility in data set [3] of under 5 µM.
For `Cc1c(C(=O)Nc2ccc(F)cc2)ncnc1N(C)Cc1ccc(F)cc1`, the MIC99 is over 50 µM in data set [1] and 37 µM (≈ 13.6 µg/mL) in data set [2]. Also, in the data set with Vero, the pIC50 is 3.57. In data set [3], the solubility kinetic at 2 h was under 5 µM.
`O=C(Nc1ccccc1)c1cc(OCc2ccccc2)ncn1` displayed an MIC99 in data set [1] of over 160 µM.
As to `COc1ccc(NC(=O)c2cc(N(C)Cc3ccc(Cl)cc3)nc(NC3CC3)n2)cc1`, the MIC99 in data set [1] is over 50 µM; in data set [2], over 160 µM. Besides, the Kinetic_solubility in data set [3] stood at 5 µM.
In the case of `O=C(Nc1ccccc1)c1cc(N2CCc3ccccc3C2)ncn1`, the MIC99 in data set [1] and in data set [2] was over 160 µM throughout. In data set [3], this compound had a Kinetic_solubility of under 5 µM.
For the compound `COc1ccc(NC(=O)c2cc(N(C)Cc3ccc(F)cc3)ncn2)cc1`, the MIC99 was found to be 5 µM (≈ 1.83 µg/mL) in data set [1] and 2.5 µM (≈ 0.916 µg/mL) in data set [2]. Moreover, the pIC50 in the data set on Vero is 4.22. In data set [3], this compound yielded a Kinetic_solubility of 62 µM.
As to `CN(C)CCOc1ccc(NC(=O)c2cc(N(C)Cc3ccc(F)cc3)ncn2)cc1`, the figures for the MIC99 in data set [1] and in data set [2] were 25 µM (≈ 10.6 µg/mL) and 12.5 µM (≈ 5.29 µg/mL), respectively. In data set [3], this compound showed a Kinetic_solubility of 155 µM.
As for `CC(C)NC(=O)c1cc(N(C)Cc2ccc(C(F)(F)F)cc2)ncn1`, the values for the MIC99 in data set [1] and in data set [2] were over 50 µM and over 160 µM, respectively. Also, in the data set on Vero, the pIC50 is 3.66. In data set [3], this compound registered a Kinetic_solubility of 13 µM.
`CN1CCN(c2ccc(NC(=O)c3cc(N(C)Cc4ccc(C(F)(F)F)nc4)ncn3)cc2)CC1`: the MIC99 in data set [1] and in data set [2] was 12.5 µM (≈ 6.07 µg/mL) in each case. In the data set on Vero, the pIC50 was 4.34. The compound also came in with a Kinetic_solubility in data set [3] of 165 µM.
In data set [1], `CN(CCc1ccccc1)c1cc(C(=O)Nc2ccccc2)ncn1` showed an MIC99 of 80 µM (≈ 26.6 µg/mL). Besides, the Kinetic_solubility in data set [3] is under 5 µM.
For `CN(Cc1ccc(C#N)cc1)c1cc(C(=O)Nc2ccccc2)ncn1`, the MIC99 in data set [1] is over 50 µM; in data set [2], 20 µM (≈ 6.87 µg/mL). For the same compound, in data set [3], the solubility kinetic at 2 h was under 5 µM.
As for `CN(Cc1ccccn1)c1cc(C(=O)Nc2ccccc2)ncn1`, the MIC99 in data set [1] was over 160 µM.
In the case of `CN(Cc1ccc(Cl)cc1)c1cc(C(=O)Nc2ccccc2)ncn1`, the figures for the MIC99 in data set [1] and in data set [2] were 5 µM (≈ 1.76 µg/mL) and 2.3 µM (≈ 0.811 µg/mL), respectively. Moreover, the pIC50 in the data set with Vero is 3.68. Further, in data set [3], the Kinetic_solubility is under 5 µM.
`Cc1csc(NC(=O)c2cc(N(C)Cc3ccc(F)cc3)ncn2)n1`: the MIC99 in data set [1] is 37 µM (≈ 13.2 µg/mL); in data set [2], 5 µM (≈ 1.79 µg/mL). The Kinetic_solubility in data set [3] is under 5 µM.
As for `CN1CCN(c2cccc(NC(=O)c3cc(N(C)Cc4ccc(F)cc4)ncn3)c2)CC1`, the MIC99 in data set [1] and in data set [2] was 37 µM (≈ 16.1 µg/mL) in each case. Further, in the data set on Vero, the pIC50 is 3.93. The compound further had a Kinetic_solubility in data set [3] of 74 µM.
`CN(Cc1ccc(F)cc1)c1cncc(C(=O)Nc2ccc(F)cc2)n1`: the MIC99 in data set [1] and in data set [2] was over 50 µM throughout. In the data set on Vero, the pIC50 is 3.55. Further, the solubility kinetic at 2 h in data set [3] was under 5 µM.
On to `CN(Cc1ccc(F)cc1)c1cc(-c2nnc(-c3ccccc3)[nH]2)ncn1`, for which the MIC99 was over 50 µM in data set [1] and 25 µM (≈ 9.01 µg/mL) in data set [2]. In the data set with Vero, the negative-log IC50 (pIC50) was 3.56. In data set [3], this compound had a Kinetic_solubility of under 5 µM.
On to `CC(=O)N1CCN(c2ccc(NC(=O)c3cc(N(C)Cc4ccc(C(F)(F)F)nc4)ncn3)cc2)CC1`, for which the MIC99 turned out to be 4.7 µM (≈ 2.41 µg/mL) in data set [1] and 2.3 µM (≈ 1.18 µg/mL) in data set [2]. Further, in the data set on Vero, the pIC50 was under 4.30. Further, the solubility kinetic at 2 h in data set [3] was under 5 µM.
On to `CN(Cc1ccccc1)c1cc(C(=O)N(C)c2ccccc2)ncn1`, for which the MIC99 in data set [1] was over 160 µM.
For `CN(Cc1cccc(Cl)c1)c1cc(C(=O)Nc2ccccc2)ncn1`, the MIC99 is 20 µM (≈ 7.06 µg/mL) in data set [1] and 10 µM (≈ 3.53 µg/mL) in data set [2]. In addition, the Kinetic_solubility in data set [3] is under 5 µM.
Consider `CN(Cc1ccc(F)cc1)c1cc(C(=O)Nc2ccn(C)n2)ncn1`, for which the figures for the MIC99 in data set [1] and in data set [2] were over 50 µM and 40 µM (≈ 13.6 µg/mL), respectively. Besides, the Kinetic_solubility in data set [3] was 90 µM.
As for `CN(CC1CCCCC1)c1cc(C(=O)Nc2ccccc2)ncn1`, the MIC99 was over 50 µM in data set [1] and 40 µM (≈ 13 µg/mL) in data set [2]. For the same compound, the negative-log IC50 (pIC50) with Vero is 3.75.
As to `O=C(Nc1ccccc1)c1cc(NCc2ccccc2)ncn1`, in data set [1], the MIC99 was over 160 µM. The Kinetic_solubility in data set [3] was under 5 µM.

(Values after ChEMBL document CHEMBL4028901, “Novel Antitubercular 6-Dialkylaminopyrimidine Carboxamides from Phenotypic Whole-Cell High Throughput Screening of a SoftFocus Library: Structure-Activity Relationship and Target Identification Studies” (J Med Chem, 2017).)
